Source: PubChem (Johns Hopkins Ion Channel Center)
Kir21 block = blocks the mouse Kir2.1 inward-rectifier potassium channel | HEK293-Kir2.1, FluxOR thallium flux fluorescence; stronger effect = lower value | B-score at 10 µM | hit rate 0.85% among 310,000 | AID 1672;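 active = fluorescence ratio B-score at or below minus 3 SD of library scores, with starting-brightness B-score within 2 SD, cut at about -4.2 in these data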;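 also: channel flux triggered by added potassium and thallium sulfate stimulus; B-score of peak minus minimum fluorescence over baseline after thallium stimulus; more negative B-score means stronger Kir2.1 block with less thallium influx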
KCNK9 inh = human KCNK9 channel inhibition. HEK293 KCNK9, FluxOR thallium flux fluorescence; stronger effect = lower value. B-score at 10 µM. hit rate 1.2% among 310,000;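 active = ratio B-score over 3 SD below the library mean, with starting fluorescence within 5 SD of its mean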;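 also: negative B-score means less thallium flux so channel inhibition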
Target sequence (Q9NPC2 whole entry, looked up): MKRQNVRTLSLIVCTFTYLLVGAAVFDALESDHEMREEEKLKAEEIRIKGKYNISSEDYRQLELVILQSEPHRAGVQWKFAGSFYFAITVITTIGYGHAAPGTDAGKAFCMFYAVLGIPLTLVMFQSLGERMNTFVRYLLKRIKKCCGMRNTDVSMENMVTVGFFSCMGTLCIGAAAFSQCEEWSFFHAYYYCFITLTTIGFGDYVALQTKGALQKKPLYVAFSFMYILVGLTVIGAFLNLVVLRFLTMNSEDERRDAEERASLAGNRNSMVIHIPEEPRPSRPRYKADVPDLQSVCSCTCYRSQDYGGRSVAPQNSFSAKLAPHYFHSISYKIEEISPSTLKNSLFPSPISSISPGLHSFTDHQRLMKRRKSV
hERG rescue = hERG (human) protection from proarrhythmic block; AID 1511; hit rate 0.51% among 310,000; activation (rescue from dofetilide block), less the hit threshold, % at 10 µM; CHO-hERG, FluxOR thallium flux, dofetilide IC70 present; Q12809;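 active = activation above the mean of controls blocked by dofetilide plus 5 SD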;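 also: thallium influx through hERG after potassium depolarization seen as dye fluorescence rise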
KCNQ1 inh = blocks the human KCNQ1 potassium channel | CHO-K1 KCNQ1, FluxOR thallium flux fluorescence; stronger effect = higher value | B-score at 10 µM | hit rate 1.3% among 310,000;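 active = compounds whose thallium flux B-score, printed positive for inhibition, exceeds three library SD while starting fluorescence stays within three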;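 also: channel opened by potassium depolarization with thallium stimulus after 20 min compound exposure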
KCNQ1 pot = human KCNQ1 channel potentiation or activation; hit rate 0.35% among 310,000; B-score at 10 µM; AID 2648; P51787; CHO-K1 KCNQ1, thallium flux FluxOR fluorescence; stronger effect = higher value;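 active = fluorescence ratio B-score, a plate-corrected score, at least three library SD, with initial intensity B-score within 5 SD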
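assay system = CHO-K1 cells stably expressing KCNQ1 | medium = assay buffer, equal DMSO in all wells | timing = 37 °C overnight plating, 90-min dark dye load, 20-min compound pretreatment | measured by = kinetic FluxOR thallium fluorescence, 10-s 1-Hz baseline, 110-s post-stimulus read | measure = fluorescence change relative to baseline, converted to B score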
KCNK3 block = human KCNK3 channel inhibition, primary screen; O14649; CHO-KCNK3 thallium flux, FluxOR fluorescence; stronger effect = lower value; B-score at 10 µM; hit rate 0.84% among 340,000; AID 602410;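 active = B-score under library mean minus 4 SD, starting fluorescence ratio at most library mean plus 5 SD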;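 also: more negative B-score means stronger inhibition of thallium flux through KCNK3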
* = called active by the depositor; i = inactive; · = not tested or not shown. This is a sample that favours compounds with a hit; in the whole collection about 3.7% have one here.

SMILES	Kir21 block	KCNK9 inh	hERG rescue	KCNQ1 inh	KCNQ1 pot	KCNK3 block
O=C(Nc1ccc(C(=O)N2CCCCC2)cc1)C1CCCCC1	1.59	i	9.1*	i	i	i
CCOC(=O)C1=C(O)c2ccccc2C(=O)/C1=C\c1ccc(CC)cc1	-2.95	i	1.9	i	8*	i
CCN(c1ccccc1)S(=O)(=O)c1ccc(NC(=S)NC(=O)c2ccc(Br)o2)cc1	-0.54	i	10.9*	i	12*	i
COc1cccc(NC(=O)CSc2c3c(nc4ccccc24)CCCC3)c1	-5.8*	i	-10.6	i	i	i
CCCCNC(=S)Nc1ccccc1Cc1ccccc1	-4.74*	i	-10.6	i	i	i
COc1ccc2ccccc2c1CNC(C)CCc1ccccc1 (stereo not drawn)	-7.74*	i	-7.5	i	i	i
CCOc1ccccc1NC(=O)CSc1nc2c(c(=O)n1C)SC(C)C2 (stereo not drawn)	-5.51*	i	-3.0	i	i	i
COc1ccc(Cn2nnnc2C(C(C)C)N(Cc2ccco2)Cc2cccs2)cc1 (stereo not drawn)	-1.08	-7.55*	-7.7	i	i	i
CSc1ccc(CN(C)C(=O)CNC(=O)c2sc3ccccc3c2Cl)cc1	0.03	i	-4.3	i	i	i
CCOC(=O)C1(CCOc2ccccc2)CCN(Cc2cc(OC)c3c(c2)OCO3)CC1	-1.34	i	-18.4	i	i	i
O=C1C=C(c2ccccc2)OC(=O)C1C(=O)c1ccccc1 (stereo not drawn)	0.17	i	5.4*	i	i	i
COc1ccc(CCC(C)NCC(C)c2ccccc2)cc1 (stereo not drawn)	-4.44*	i	-1.7	i	i	i
CCOC(=O)/C(C)=N/NC(=O)c1cccc([N+](=O)[O-])c1	-0.76	i	11.7*	i	i	i
CCC(C)(C)C1CCC(NC(=O)c2ccc(S(=O)(=O)N3CCOCC3)cc2)CC1 (stereo not drawn)	·	·	·	·	·	i
O=C1c2cccc3c2[C@H](CCC3)CN1[C@@H]1CN2CCC1CC2	-0.2	i	-2.7	i	i	·
Cc1ccc(CNC(=O)C2CCCN2S(=O)(=O)c2ccc(Cl)cc2)cc1 (stereo not drawn)	2.19	i	-11.8	i	i	i
COC(=O)c1sc2ccccc2c1NC(=O)c1ccc(S(=O)(=O)N2CC(C)CC(C)C2)cc1 (stereo not drawn)	0.1	i	-7.2	i	i	i
C1CCC(C(CC2CCCCN2)C2CCCCC2)CC1 (stereo not drawn)	-7.52*	i	-19.1	7*	i	i
O=S(=O)(NCCSc1ccc(Cl)cc1)c1ccc(F)cc1	-2.13	i	-16.5	i	i	i
CCN1CCN(c2ncnc3sc4c(c23)CCC(C)C4)CC1 (stereo not drawn)	0.39	i	-2.5	i	i	i
COc1ccc(N2CCN(c3oc(-c4ccco4)nc3C#N)CC2)cc1	-1.26	i	-11.6	i	i	i
O=S(=O)(c1ccc(Cl)cc1)N1CCN(S(=O)(=O)N2CCCCCC2)CC1	0.97	i	-1.9	i	i	i
CCOC(=O)c1c(NC(C)=O)sc2c1CCC(C=O)=C2Sc1ccccc1	-1.22	-6.89*	-15.9	i	i	i
COC(=O)Cn1cnc2c1c(=O)n(C)c(=O)n2C	-0.74	i	-3.6	i	i	i
CC(NC(=O)NC1CCCCC1)c1ccc2c(c1)OCO2 (stereo not drawn)	0.17	i	10.6*	i	i	i
SMILES	Kir21 block	KCNK9 inh	hERG rescue	KCNQ1 inh	KCNQ1 pot	KCNK3 block
CCOC(=O)Cc1csc(SCC(=O)Nc2cc(Cl)ccc2Oc2ccccc2)n1	-3.31	i	-11.2	11*	i	i
CC(C)(C)NC(=O)NC(=O)CN1C(=O)NC(c2ccccc2)(c2ccccc2)C1=O	-1.62	i	-6.5	i	i	i
Fc1ccc(-n2cc(-c3ccccc3)c3c(=S)nc[nH]c32)cc1	0.62	i	1.1	i	10*	i
CCOC(=O)c1[nH]c(CO)c(C(=O)OCC)c1C	-0.7	i	-4.1	i	i	i
COC(=O)CSc1nc(C2CC2)cc(C(F)(F)F)c1C#N	-1.96	i	-12.0	i	i	i
Cc1sc2ncn(CC(=O)N3CCN(c4ccc(F)cc4)CC3)c(=O)c2c1S(=O)(=O)N1CCOCC1	-0.29	i	-6.0	i	i	i
NNC(=O)c1cc(C23CC4CC(CC(C4)C2)C3)nc2ccccc12	0.45	i	-9.6	6*	i	i
COc1ccc(CCNCC(O)c2ccccc2)cc1 (stereo not drawn)	-4.89*	i	-11.9	i	i	i
COc1ccc(/C=C(/NC(=O)c2ccco2)C(=O)N2CCOCC2)cc1	0.13	i	-9.4	i	i	i
CCCN1CCc2c(sc(NC(=S)NC(=O)c3ccccc3)c2C#N)C1	0.02	i	-1.9	i	i	i
O=c1c2ccccc2c(C=NCc2ccccn2)c(O)n1-c1ccccc1Cl	-0.33	i	8.0*	i	i	i
O=C(c1cccs1)N1N=C(c2ccccc2)CC1c1ccccc1 (stereo not drawn)	0.41	-7.2*	-4.5	i	i	i
O=C(O)CN1C(=O)c2cccc(Oc3ccc(Cl)cc3)c2C1=O	0.1	-6.79*	-8.2	i	i	i
CC1(C)CC(=O)CC(=NCC(=O)O)C1	1.9	i	4.7*	i	i	i
Cc1ccc(O)c(NC(=S)NC(=O)Cc2ccc(Cl)cc2)c1	1.06	i	-6.7	i	50*	i
Cc1ccccc1-n1nc2c(c1NC(=O)c1cc3ccccc3o1)CS(=O)(=O)C2	-0.7	i	-11.3	i	i	i
S=c1nn[nH]n1C12CC3CC(CC(C3)C1)C2	0.83	i	13.8*	i	9*	i
CCn1c2ccccc2c2cc(CNCc3ccc(OC)cc3OC)ccc21	-9.8*	i	-36.5	i	i	i
O=C(CCN1C(=O)c2ccccc2S1(=O)=O)NCc1ccccc1	-0.04	i	-12.6	i	i	i
OCCN(CCO)c1ccc(C(c2ccc(Cl)cc2)c2ccc(N(CCO)CCO)cc2Cl)c(Cl)c1	-0.03	i	-4.2	i	8*	i
Cc1ccc(NC(=O)c2cccc(S(=O)(=O)N3CCN(c4ccc(F)cc4)CC3)c2)nc1	-0.02	i	-8.7	i	i	i
CC(Oc1ccc(Cl)cc1Cl)C(=O)N(C)c1ccccc1 (stereo not drawn)	-6.38*	i	-11.1	i	i	i
COc1cccc(OCCNC(=O)Nc2cc(F)c(F)cc2Cl)c1	1.74	i	6.1*	i	i	i
Cc1cn2c(nc1=O)OC1C(O)C(COC(=O)c3ccccc3)OC12 (stereo not drawn)	0.51	i	5.0*	i	i	i
